Screening data from PubChem BioAssay.
Shown are actives, neighbours in structure and some others; about 1.9% of the full set was active somewhere.
Ecoli rRNA inh – selective bacterial rRNA inhibition in E. coli. E. coli WT GFP vs humanized-ribosome RFP mutants, fluorescence, 24 h; hits give low values; DMSO median 0, no signal -100. GFP signal change (wild-type ribosome), % (test concentration not listed). 350,000 tested, 1.6% active;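 active = significant combined selectivity score with lowered wild-type GFP, culture density cut under 30%, mutant RFP and density less affected; inactive = any of these conditions unmet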
RAD52 inh – inhibitors of human RAD52 DNA annealing; inhibition, % at 18.7 µM; 360,000 tested, 0.46% active; recombinant RAD52 DNA annealing, FRET fluorescence;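 active = every replicate showing at least 50% inhibition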
RAD54 inh – blocks human RAD54 Holliday junction branch migration; inhibition, % at 10.4 µM; 360,000 tested, 0.14% active; Q92698; AID 602329; FAM/BHQ fluorescence;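 active = mean normalized replicate activity at least 40 and at least half of replicates scoring 40 or more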;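 note: inhibitors cause a drop in the FAM fluorescence signal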
Target sequence (Q92698 whole entry, looked up): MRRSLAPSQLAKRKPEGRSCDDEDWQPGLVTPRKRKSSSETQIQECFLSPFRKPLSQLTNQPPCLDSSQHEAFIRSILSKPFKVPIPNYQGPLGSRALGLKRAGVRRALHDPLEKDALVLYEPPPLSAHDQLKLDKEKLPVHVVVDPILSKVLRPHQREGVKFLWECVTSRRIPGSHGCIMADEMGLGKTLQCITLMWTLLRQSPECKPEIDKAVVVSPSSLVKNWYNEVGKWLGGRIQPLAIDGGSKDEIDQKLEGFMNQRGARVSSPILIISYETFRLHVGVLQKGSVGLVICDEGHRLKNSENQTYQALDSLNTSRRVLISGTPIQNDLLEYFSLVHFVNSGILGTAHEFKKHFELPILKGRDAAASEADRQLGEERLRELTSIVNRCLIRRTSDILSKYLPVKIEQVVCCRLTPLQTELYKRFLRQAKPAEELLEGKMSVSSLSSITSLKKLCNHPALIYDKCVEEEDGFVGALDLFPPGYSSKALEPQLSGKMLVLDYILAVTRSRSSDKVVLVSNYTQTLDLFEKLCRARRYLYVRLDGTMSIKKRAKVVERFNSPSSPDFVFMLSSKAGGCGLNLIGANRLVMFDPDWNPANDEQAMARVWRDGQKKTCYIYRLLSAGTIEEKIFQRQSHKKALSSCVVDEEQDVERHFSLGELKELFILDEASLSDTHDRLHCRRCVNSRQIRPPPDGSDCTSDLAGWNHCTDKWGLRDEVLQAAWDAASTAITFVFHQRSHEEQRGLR
PglD inh – PglD (C. jejuni) enzyme inhibition | purified PglD enzyme, DTNB colorimetric CoA detection | inhibition, % at 12.5 µM | 360,000 tested, 0.098% active | AID 602405; in the data active = inhibition above about 16%, passing the limit was not always enough
Cneo AK release – Cryptococcus neoformans lysis via adenylate kinase release; lysis activity, % at 15 µM; 360,000 tested, 0.2% active; C. neoformans lysis, adenylate kinase release luminescence, 4 h; normalised: neutral wells 0, clomiphene wells 100; AID 651654;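 active = mean lysis activity across replicates of at least 80%, whatever share of replicates individually reach that level; inactive = mean lysis activity below 80%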
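Material – Cryptococcus neoformans yeast cells · Quantity – 5 × 10^6 yeast cells/mL · Buffer or medium – YPD medium · Compound – single dose · Timing – 4 h static compound exposure, 37 °C, read 1 h post-reagent · Signal – adenylate kinase release luminescence · Read-out basis – lysis from increased AK signal · Benchmarks – Clomiphene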
Each line names hits and unclear results; the compound was inactive in the other large screens; ! = repeats disagree.

O=C(O)CCC(=O)NCc1c(Cl)cccc1Sc1ccc(Cl)cc1	Ecoli rRNA inh -25
COc1ccc(NC(=O)/C=C/c2ccccc2[N+](=O)[O-])c(OC)c1	Ecoli rRNA inh -23 (no result: RAD54 inh, PglD inh, Cneo AK release)
Cc1noc(C)c1S(=O)(=O)N(C)C[C@H]1Oc2ccc(NC(=O)Nc3cccc4ccccc34)cc2CC(=O)N([C@H](C)CO)C[C@@H]1C	none
COc1ccc(NC(=O)Nc2cccc3c2O[C@H](CN(C)S(=O)(=O)c2ccc(Cl)cc2)[C@H](C)CN([C@@H](C)CO)C3=O)cc1	Ecoli rRNA inh -23
Cc1ccc(C)c(NC(=S)N2CCC(c3nc4ccccc4s3)CC2)c1	Ecoli rRNA inh -35
Cc1c(OC(C)C(=O)O)ccc2c(-c3ccccc3)cc(=O)oc12 (stereo not given)	none
COC(=O)C1=CO[C@@H](O[C@@H]2O[C@H](CO)[C@@H](O)[C@H](O)[C@H]2O)C2C(CO)=CCC12 (stereo not given in full)	none
Cc1cccc(N2CCN(C(=S)Nc3ccc4nc(N5CCN(C)CC5)cc(C)c4c3)CC2)c1C	none
Cc1ccc(NC(=O)COC(=O)c2cccnc2Cl)cc1S(=O)(=O)N1CCOCC1	Ecoli rRNA inh -25
O=C(CSc1ccc(-c2ccc(Cl)cc2)nn1)N1CCCc2ccccc21	none
COc1ccccc1C=NNC(=O)c1ccccc1OCCOc1ccccc1	Ecoli rRNA inh -31
C[C@H](NC(=O)C[C@H]1CC[C@@H](NC(=O)Cc2ccccn2)[C@@H](CO)O1)c1ccccc1	Cneo AK release 96
COc1ccc2c3c(n(C)c2c1)[C@H](CO)NCC31CCN(S(=O)(=O)c2cccc(C)c2)CC1	RAD52 inh 55 (no result: RAD54 inh, PglD inh, Cneo AK release)
CN(C)CCN(C(=O)c1ccc2c(c1)CCCC2)c1nc2c(F)cccc2s1	Ecoli rRNA inh -17.9
CN(C)CCCn1c(=O)n(C2CCCCC2)c(=O)c2c3c(sc21)CCCCC3	Cneo AK release 88
O=C(OCc1c(-c2ccccc2)ncc2ccccc12)c1cccs1	Ecoli rRNA inh -21
COc1ccc(NC(=O)Nc2ccccn2)cc1OC	none (no result: RAD54 inh, PglD inh, Cneo AK release)
CN(C)S(=O)(=O)c1ccc(NC=C(C#N)C#N)cc1	Cneo AK release 138.1
CCCOC(c1ccccc1)(c1ccccc1)C(Oc1nc(C)cc(C)n1)C(=O)O (stereo not given)	Ecoli rRNA inh -19.2
C[C@H]1CN([C@@H](C)CO)C(=O)c2cc(Br)cnc2O[C@@H]1CN(C)Cc1ccccn1	Cneo AK release 107.5
COn1c(-n2nc(C)cc2C)nc2ccccc2c1=O	Cneo AK release 91 (no result: Ecoli rRNA inh, RAD52 inh)
CCOC(=O)c1nc(C)sc1-c1ccnn1S(=O)(=O)c1ccc(C)cc1	Ecoli rRNA inh -21.9
CN1C(=O)c2cc(NC(=O)c3cnccn3)ccc2OC[C@@H]2O[C@@H](CC(=O)NCC3CC3)CC[C@H]21	none (no result: RAD54 inh, PglD inh, Cneo AK release)
CCCC(=O)Nc1ccc2c(c1)C(=O)N(C)C[C@H](OC)[C@@H](C)CN(Cc1ccccc1F)[C@H](C)CO2	none
C[C@@H]1CN([C@@H](C)CO)C(=O)c2cc(NS(=O)(=O)c3ccccc3)ccc2O[C@@H](C)CCCCO[C@@H]1CN(C)S(=O)(=O)c1cn(C)cn1	none
Cc1[nH]c2ccccc2c1/C=N/Nc1ccccn1	none (no result: RAD54 inh, PglD inh, Cneo AK release)
COc1ccc(S(=O)(=O)N2[C@@H]3CNC[C@H]2C3c2ccc(-c3cccc(C)c3)cc2)cc1 (stereo not given in full)	RAD52 inh 65! (no result: RAD54 inh, PglD inh, Cneo AK release)
CN(c1cc2c(c3c1ccn3C)C1CCC2C1)C1CCCCC1 (stereo not given)	none
CO[C@H]1CN(C)C(=O)c2ccc(NC(C)=O)cc2OC[C@H](C)N(C(=O)c2ccncc2)C[C@@H]1C	Cneo AK release 82
O=C(C1CCC1)N1CC2(C1)[C@@H](c1ccccc1)[C@@H](CO)N2Cc1ccc(Cl)cc1	RAD52 inh 66.7 (no result: RAD54 inh, PglD inh, Cneo AK release)
CCc1nnc(NS(=O)(=O)c2ccc(NC(=O)c3cc(Cl)ccc3Cl)cc2)s1	none (no result: RAD54 inh, PglD inh, Cneo AK release)
CSc1ccc(-c2nc(CN3CCCCC3c3cccnc3)c(C)o2)cc1 (stereo not given)	Ecoli rRNA inh -21 (no result: RAD54 inh, PglD inh, Cneo AK release)
COc1ccc(C)c2sc(N(CCN(C)C)C(=O)/C=C/c3cccs3)nc12	none
